Results taken from ChEMBL document CHEMBL3352761, “Synthesis, antitumor activity, and mechanism of action of benzo[b]chromeno[6,5-g][1,8]naphthyridin-7-one analogs of acronycine” (J Med Chem, 2014).
Calls of active or inactive are those of the source. No cut-off for these calls is given here.

What was measured:
[1] = tested on: L1210; experiment: Induction of cell cycle arrest in mouse L1210 cells assessed as accumulation at S phase at 5 uM incubated for 21 hrs by propidium iodide staining based flow cytometry (reference value: 32%); type: functional
[2] = Induction of 117-bp DNA (unknown origin) alkylation incubated for 5 mins to 24 hrs by gel shift assay
Method in brief: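 117-bp pBS plasmid fragment (EcoRI/PvuII cut), 32P-labelled at EcoRI end, gel-purified. Incubated with drug (rising concentrations up to 50 μM, or fixed 50 μM for kinetics) in 1 mM Na cacodylate pH 7.0, dark, room temperature. Covalent complex seen as shifted band on native 6% PAGE in TBE, phosphorimaging; T1/2 taken as time to half-maximal shift.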

[3] = tested on: L1210; experiment: Cytotoxicity against mouse L1210 cells after 48 hrs by MTT assay; type: functional, cell-based; settings: L1210, 48 h
[4] = Cytotoxicity against human KB-3-1 cells after 96 hrs by MTT assay; type: functional, cell-based; settings: KB 3-1, 96 h
[5] = Induction of 117-bp DNA (unknown origin) alkylation assessed as incubation time required to obtain maximum of covalent drug/DNA complex incubated for 5 mins to 24 hrs by gel shift assay
[6] = Induction of 117-bp DNA (unknown origin) alkylation assessed as incubation time required to obtain half of maximum of covalent drug/DNA complex incubated for 5 mins to 24 hrs by gel shift assay
Method in brief: (§1)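 117-bp pBS EcoRI/PvuII fragment, 32P-end-labelled at EcoRI site, gel-purified; incubated with 50 μM drug in 1 mM Na cacodylate pH 7.0, dark, room temperature, 5 min to 24 h; 6% native polyacrylamide gel in TBE pH 8.3, ~5 h at 300 V; phosphorimaging of shifted band; T1/2 = time to half-maximal gel shift from quantification plots; nd if no maximum reached.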

[7] = tested on: MC-38; experiment: Antitumor activity against mouse C38 cells xenografted in mouse assessed as inhibition of tumor growth at 4 mg/kg, iv administered on day 12 and 24; type: functional
[8] = tested on: L1210; experiment: Induction of cell cycle arrest in mouse L1210 cells assessed as accumulation at S phase at 10 uM incubated for 21 hrs by propidium iodide staining based flow cytometry (reference value: 32%); type: functional
[9] = tested on: L1210; experiment: Induction of cell cycle arrest in mouse L1210 cells assessed as accumulation at S phase at 2.5 uM incubated for 21 hrs by propidium iodide staining based flow cytometry (reference value: 32%); type: functional
[10] = Induction of 117-bp DNA (unknown origin) alkylation at 50 uM incubated for 24 hrs by gel shift assay
Method in brief: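 Labelled 117-bp DNA fragment incubated with drug at increasing concentrations up to 50 μM in 1 mM Na cacodylate pH 7.0, dark, room temperature, 2 or 24 h; native polyacrylamide electrophoresis; bound/free ratio quantified relative to a 50 μM reference alkylator control; scored strong, weak (no plateau by 24 h) or none.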

[11] = Induction of 117-bp DNA (unknown origin) alkylation assessed as incubation time required to obtain half of maximum of covalent drug/DNA complex at 50 uM incubated for 5 mins to 24 hrs by gel shift assay; method in brief: as §1

Compound | Activity [2] | T1/2 [6] | Activity [1] | IC50 [3] | IC50 [4] | also measured
COc1cc2c(c3c1c(=O)c1cc4ccccc4nc1n3C)[C@@H](OC(=O)/C=C/c1ccccc1)[C@@H](OC(=O)/C=C/c1ccccc1)C(C)(C)O2 (racemic) | – | – | – | 5 µM | 540 nM | –
COc1cc2c(c3c1c(=O)c1cc4ccccc4nc1n3C)C=CC(C)(C)O2 | – | – | inactive | 11 µM | 3700 nM | –
COc1cc2c(c3c1c(=O)c1cc4ccccc4nc1n3C)[C@@H](O)[C@@H](O)C(C)(C)O2 (racemic) | – | – | – | 5.1 µM | – | –
COc1c2c(cc3c1c(=O)c1cc4ccccc4nc1n3C)OC(C)(C)[C@@H](O)[C@H]2O (racemic) | – | – | – | 12.5 µM | 7000 nM | –
COc1cc2c(c3c1c(=O)c1ccccc1n3C)C=CC(C)(C)O2 [ACRONINE] | – | – | – | – | 3700 nM | –
COc1ccc(/C=C/C(=O)O[C@@H]2[C@H](O)c3c(cc(OC)c4c(=O)c5cc6ccccc6nc5n(C)c34)OC2(C)C)cc1 (racemic) | Active | – | 76% | 0.29 µM | 23 nM | –
COc1cc2c(c3c1c(=O)c1cc4ccccc4cc1n3C)C(OC(C)=O)C(OC(C)=O)C(C)(C)O2 (single isomer, unassigned; (+)) | – | 20 min | – | – | – | –
COc1c2c(cc3c1c(=O)c1cc4ccccc4nc1n3C)OC(C)(C)C=C2 | – | – | inactive | 24 µM | 14000 nM | –
COc1cc2c(c3c1c(=O)c1cc4ccccc4nc1n3C)[C@@H](O)[C@@H](OC(=O)/C=C/c1ccccc1)C(C)(C)O2 (racemic) | Active | 45 min | – | 0.11 µM | 30 nM | Tmax [5]: 3 h; Activity [8]: 66%
COc1c2c(cc3c1c(=O)c1cc4ccccc4nc1n3C)OC(C)(C)[C@@H](OC(C)=O)[C@H]2OC(C)=O (racemic) | inactive | – | – | 10.3 µM | 8800 nM | –
COc1ccc(/C=C/C(=O)O[C@@H]2[C@H](OC(C)=O)c3c(cc(OC)c4c(=O)c5cc6ccccc6nc5n(C)c34)OC2(C)C)cc1 (racemic) | inactive | – | 70% | 2.9 µM | 470 nM | –

Now from value to compound, other results behind:

Activity [2] | T1/2 [6] | Compound | Activity [1] | IC50 [3] | IC50 [4] | also measured
Active | – | COc1cc2c(c3c1c(=O)c1cc4ccccc4nc1n3C)[C@@H](OC(C)=O)[C@@H](OC(=O)/C=C/c1ccccc1)C(C)(C)O2 (racemic) | 73% | 2.1 µM | 320 nM | –
Active | 30 min | COc1cc2c(c3c1c(=O)c1cc4ccccc4cc1n3C)[C@@H](OC(C)=O)[C@@H](OC(C)=O)C(C)(C)O2 (racemic) | 73% | – | 100 nM | Tmax [5]: 2 h
Active | – | COc1ccc(/C=C/C(=O)O[C@@H]2c3c(cc(OC)c4c(=O)c5cc6ccccc6nc5n(C)c34)OC(C)(C)[C@@H]2OC(=O)/C=C/c2ccc(OC)cc2)cc1 (racemic) | 70% | 9.6 µM | 370 nM | –
Active | 90 min | COc1cc2c(c3c1c(=O)c1cc4ccccc4nc1n3C)[C@H](OC(C)=O)[C@H](OC(C)=O)C(C)(C)O2 | – | 0.21 µM | 35 nM | Tmax [5]: 3 h; TGI [7]: Active
Active | – | COc1cc2c(c3c1c(=O)c1cc4ccccc4nc1n3C)[C@@H](OC(=O)/C=C/c1ccc(C(F)(F)F)cc1)[C@@H](OC(=O)/C=C/c1ccc(C(F)(F)F)cc1)C(C)(C)O2 (racemic) | – | 9.1 µM | 420 nM | Activity [8]: 60%
Active | – | COc1cc2c(c3c1c(=O)c1cc4ccccc4nc1n3C)[C@@H](OC(C)=O)[C@@H](OC(=O)/C=C/c1ccc(C(F)(F)F)cc1)C(C)(C)O2 (racemic) | – | 3.8 µM | 390 nM | Activity [9]: 73%
Active | – | COc1c2c(cc3c1c(=O)c1cc4ccccc4nc1n3C)OC(C)(C)[C@H]1OC(=O)O[C@@H]21 (racemic) | 68% | 20 µM | 12000 nM | –
Active | 60 min | COc1cc2c(c3c1c(=O)c1cc4ccccc4nc1n3C)[C@@H](OC(C)=O)[C@@H](OC(C)=O)C(C)(C)O2 | – | 0.19 µM | 110 nM | Tmax [5]: 3 h; TGI [7]: inactive
– | 20 min | COc1cc2c(c3c1c(=O)c1cc4ccccc4cc1n3C)C(OC(C)=O)C(OC(C)=O)C(C)(C)O2 (single isomer, unassigned; (-)) | – | – | – | –
Active | – | COc1cc2c(c3c1c(=O)c1cc4ccccc4nc1n3C)[C@H]1OC(=O)O[C@H]1C(C)(C)O2 (racemic) | 76% | 0.12 µM | 41 nM | –
Active | – | COc1cc2c(c3c1c(=O)c1cc4ccccc4nc1n3C)C(OC(C)=O)C(OC(C)=O)C(C)(C)O2 (racemic) | 68% | 0.2 µM | 37 nM | inhibition in vivo at 4 mg/kg ([7]; C38, 288 h, read-out: TGI): 95%; Activity [10]: Active
Active | 120 min | COc1cc2c(c3c1c(=O)c1cc4ccccc4nc1n3C)[C@@H](O)[C@@H](OC(=O)/C=C/c1ccc(C(F)(F)F)cc1)C(C)(C)O2 (racemic) | 69% | 0.09 µM | 13 nM | Tmax [5]: 8 h; T1/2 [11]: 2 h
